# pIC50: −log10 of the molar value.
# Columns and labels:
# Trypanosoma cruzi [1] = assay: In vitro growth inhibition of epimastigotes of Trypanosoma cruzi; type: functional, organism-based
# Procedure, shortened: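 Y-strain epimastigotes were grown in axenic culture and proliferation was measured. Compounds came from 10 mg mL-1 DMSO stocks, diluted 1:2 serially in medium to final levels of 0.76–25, each in triplicate. IC50 was derived by linear regression.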
# Trypanosoma cruzi [2] = assay: In vitro growth inhibition of amastigotes of Trypanosoma cruzi; type: functional, organism-based
# Procedure, shortened: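 Intracellular amastigotes, Y-strain, in in vitro infected murine peritoneal macrophages. Compounds were held as 10 mg mL-1 DMSO stocks and serially diluted in medium before use. Read-out was the reduction in intracellular amastigote number. IC50 was obtained by linear regression.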
pIC50 (Trypanosoma cruzi [1]),pIC50 (Trypanosoma cruzi [2]),SMILES
< 4.02,–,O=C(/C=C/c1ccc2c(c1)OCO2)N1CCOCC1
4.76,5.02,C(/C=C/c1ccc2c(c1)OCO2)=C\CN1CCCCC1
< 4.02,–,O=C(/C=C/c1ccc2c(c1)OCO2)N1CCCCC1 [ILEPCIMIDE]
4.25,5.24,O=C(/C=C/C=C/c1ccc2c(c1)OCO2)N1CCOCC1
4.83,5.11,CC(C)N(C(=O)/C=C/C=C/c1ccc2c(c1)OCO2)C(C)C
4.97,5.13,O=C(/C=C/C=C/C=C/c1ccc2c(c1)OCO2)N1CCCCC1
< 4.18,–,COc1ccc(CCNC(=O)/C=C/C=C/c2ccc3c(c2)OCO3)cc1OC
4.71,4.94,O=C(CCCCc1ccc2c(c1)OCO2)N1CCCCC1 [TETRAHYDROPIPERINE]
< 3.94,–,O=C(O)/C=C/C=C/c1ccc2c(c1)OCO2 [PIPERIC ACID]
< 4.08,–,O=C(/C=C/C=C/c1ccc2c(c1)OCO2)OC1CCCCC1
< 4.08,–,CN1CCN(C(=O)/C=C/C=C/c2ccc3c(c2)OCO3)CC1
< 4.09,–,O=C(/C=C/C=C/c1ccc2c(c1)OCO2)NCc1ccccc1

SMILES,pIC50 (Trypanosoma cruzi [1]),pIC50 (Trypanosoma cruzi [2])
O=C(Cn1ccnc1[N+](=O)[O-])NCc1ccccc1 [BENZNIDAZOLE],–,5.59

# From ChEMBL document CHEMBL1149200, “Toxic effects of natural piperine and its derivatives on epimastigotes and amastigotes of Trypanosoma cruzi” (Bioorg Med Chem Lett, 2004)
